Test results from ChEMBL document CHEMBL4406859, “Antitumor and antiviral activities of 4-substituted 1,2,3-triazolyl-2,3-dibenzyl-L-ascorbic acid derivatives” (Eur J Med Chem, 2019).
Active and inactive are the calls of the source. The calls are words filed in the database; no cut-off is given here.

How the values were obtained:
[1] = Cytotoxicity against dog MDCK cells assessed as minimum cytotoxic concentration by observing alteration in cell morphology incubated for 3 days by microscopic analysis; assay type: cell-based, Canis lupus familiaris
[2] = system: Influenza B virus; experiment: Antiviral activity against Influenza B virus (B/Ned/537/05) infected in dog MDCK cells assessed as reduction in virus-induced cytopathogenicity incubated for 7 days by MTS assay; assay type: functional, organism-based
[3] = system: MDCK; experiment: Cytotoxicity against dog MDCK cells assessed as reduction in cell viability incubated for 3 days by coulter counter method; assay type: cell-based, Canis lupus familiaris; settings: mdck, 72 h
[4] = system: Influenza A virus H3N2; experiment: Antiviral activity against Influenza A virus (A/HK/7/87(H3N2)) infected in dog MDCK cells assessed as reduction in virus-induced cytopathogenicity incubated for 7 days by MTS assay; assay type: functional, organism-based; settings: A/Hong Kong/7/1987(H3N2)
[5] = system: Influenza A virus; experiment: Antiviral activity against Influenza A virus (A/Ned/378/05(H1N1)) infected in dog MDCK cells assessed as reduction in virus-induced cytopathogenicity incubated for 7 days by microscopic analysis; assay type: functional, organism-based
[6] = system: Influenza A virus; experiment: Antiviral activity against Influenza A virus (A/Ned/378/05(H1N1)) infected in dog MDCK cells assessed as reduction in virus-induced cytopathogenicity incubated for 7 days by MTS assay; assay type: functional, organism-based
[7] = system: Influenza B virus; experiment: Antiviral activity against Influenza B virus (B/Ned/537/05) infected in dog MDCK cells assessed as reduction in virus-induced cytopathogenicity incubated for 7 days by microscopic analysis; assay type: functional, organism-based
[8] = system: Influenza A virus H3N2; experiment: Antiviral activity against Influenza A virus (A/HK/7/87(H3N2)) infected in dog MDCK cells assessed as reduction in virus-induced cytopathogenicity incubated for 7 days by microscopic analysis; assay type: functional, organism-based; settings: A/Hong Kong/7/1987(H3N2)
[9] = system: A549; experiment: Antiproliferative activity against human A549 cells assessed as reduction in cell viability incubated for 72 hrs by MTT assay; assay type: functional, cell-based; settings: A549, 72 h
Outline: (§1)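 Cells (ATCC) grown in DMEM with 10 FBS, penicillin/streptomycin, 2 mM glutamine, 37 °C, 5 CO2. 5000 cells/well seeded; after 24 h, freshly prepared dilutions at five concentrations (0.01–100 μM) added for 72 h. MTT read-out; absorbance converted to percentage growth by NIH formulas. Two experiments in quadruplicate; IC50 by linear regression.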

[10] = system: Human adenovirus 2; experiment: Antiviral activity against Human adenovirus 2 infected in human HELF cells assessed as reduction in virus-induced cytopathogenicity incubated for 7 days by microscopic analysis; assay type: functional, organism-based
[11] = system: Reovirus sp.; experiment: Antiviral activity against Reovirus infected in vero cells assessed as reduction in virus-induced cytopathogenicity incubated for 7 days by microscopic analysis; assay type: functional, organism-based
[12] = system: Human alphaherpesvirus 2; experiment: Antiviral activity against Herpes simplex virus 2 G infected in human HELF cells assessed as reduction in virus-induced cytopathogenicity incubated for 7 days by microscopic analysis; assay type: functional, organism-based
[13] = system: Human alphaherpesvirus 1; experiment: Antiviral activity against Herpes simplex virus 1 KOS infected in human HELF cells assessed as reduction in virus-induced cytopathogenicity incubated for 7 days by microscopic analysis; assay type: functional, organism-based; settings: strain KOS
[14] = system: Human coronavirus 229E; experiment: Antiviral activity against Human coronavirus 229E infected in human HELF cells assessed as reduction in virus-induced cytopathogenicity incubated for 7 days by microscopic analysis; assay type: functional, organism-based
[15] = system: Human alphaherpesvirus 3; experiment: Antiviral activity against thymidine kinase deficient Varicella zoster virus infected in human HELF cells assessed as reduction in virus-induced cytopathogenicity incubated for 7 days by Giemsa staining based microscopic analysis; assay type: functional, organism-based; settings: Human alphaherpesvirus 3, HELF, 168 h
[16] = system: CFPAC-1; experiment: Antiproliferative activity against human CFPAC-1 cells assessed as reduction in cell viability incubated for 72 hrs by MTT assay; assay type: functional, cell-based; settings: Homo sapiens, CFPAC-1, 72 h; read-out: IC50; outline: as §1
[17] = system: Human alphaherpesvirus 1; experiment: Antiviral activity against Herpes simplex virus 1 TK-KOS-ACV infected in human HELF cells assessed as reduction in virus-induced cytopathogenicity incubated for 7 days by microscopic analysis; assay type: functional, organism-based
[18] = system: Cytomegalovirus; experiment: Antiviral activity against Cytomegalovirus AD169 infected in human HELF cells assessed as reduction in virus-induced cytopathogenicity incubated for 7 days by Giemsa staining based microscopic analysis; assay type: functional, organism-based; settings: Human betaherpesvirus 5, AD169, HELF, 168 h
Outline: (§2)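 Confluent HEL fibroblasts infected with CMV (Davis or AD-169) at 100 PFU/well for 2 h. Residual virus removed, then medium with graded compound concentrations added (duplicate). Incubated 7 days at 37 °C. Cytopathogenicity scored microscopically after ethanol fixation and Giemsa staining. EC50 read from plots of % cytopathogenicity versus concentration.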

[19] = system: Coxsackievirus B4; experiment: Antiviral activity against Human coxsackievirus B4 infected in vero cells assessed as reduction in virus-induced cytopathogenicity incubated for 7 days by microscopic analysis; assay type: functional, organism-based
[20] = system: Sindbis virus; experiment: Antiviral activity against Sindbis virus infected in vero cells assessed as reduction in virus-induced cytopathogenicity incubated for 7 days by microscopic analysis; assay type: functional, organism-based
[21] = system: HeLa; experiment: Antiproliferative activity against human HeLa cells assessed as reduction in cell viability incubated for 72 hrs by MTT assay; assay type: functional, cell-based; outline: as §1
[22] = system: HCT-116; experiment: Antiproliferative activity against human HCT116cells assessed as reduction in cell viability incubated for 72 hrs by MTT assay; assay type: functional, cell-based; settings: HCT-116, 72 h; outline: as §1
[23] = system: Cytomegalovirus; experiment: Antiviral activity against Cytomegalovirus Davis infected in human HELF cells assessed as reduction in virus-induced cytopathogenicity incubated for 7 days by Giemsa staining based microscopic analysis; assay type: functional, organism-based; settings: Human betaherpesvirus 5, Davis, 168 h; outline: as §2
[24] = system: SW-620; experiment: Antiproliferative activity against human SW620 cells assessed as reduction in cell viability incubated for 72 hrs by MTT assay; assay type: functional, cell-based; settings: SW-620, 72 h; outline: as §1
[25] = system: HepG2; experiment: Antiproliferative activity against human HepG2 cells assessed as reduction in cell viability incubated for 72 hrs by MTT assay; assay type: functional, cell-based; settings: HepG2, 72 h; outline: as §1
[26] = system: MCF7; experiment: Antiproliferative activity against human MCF7 cells assessed as reduction in cell viability incubated for 72 hrs by MTT assay; assay type: functional, cell-based; settings: MCF7, 72 h; outline: as §1
[27] = Cytotoxicity against human HELF cells assessed as reduction in cell viability incubated for 3 days by coulter counter method; assay type: cell-based; settings: 72 h
Outline: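 HEL cells seeded at 5 x 10^3/well and allowed to proliferate 24 h, then exposed to graded compound concentrations for 3 days at 37 °C. Cell number counted with a Coulter counter.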

[28] = Cytotoxicity against human HELF cells assessed as minimum cytotoxic concentration by observing alteration in cell morphology incubated for 3 days by microscopic analysis; assay type: cell-based; settings: HELF cells
Outline: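 Read-out is the minimum cytotoxic concentration (MCC): the lowest compound concentration giving a microscopically detectable change in cell morphology. Measured on confluent human embryonic lung (HEL) fibroblast cultures exposed to a range of compound concentrations.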

[29] = system: HFF; experiment: Cytotoxicity against human HFF cells assessed as reduction in cell viability incubated for 72 hrs by MTT assay; assay type: cell-based; outline: as §1
[30] = system: Human alphaherpesvirus 3; experiment: Antiviral activity against thymidine kinase positive Varicella zoster virus infected in human HELF cells assessed as reduction in virus-induced cytopathogenicity incubated for 7 days by Giemsa staining based microscopic analysis; assay type: functional, organism-based; settings: Human alphaherpesvirus 3, HELF, 168 h

## NC12CC3CC(CC(C3)C1)C2 [AMANTADINE]
[1]
  MCC at 72 h: > 100 µM
[2]; 168 h
  EC50: > 100 µM
[3]
  CC50: > 100 µM
[4]; 168 h
  EC50: 0.03 µM
[5]; Influenza A virus, A/Ned/378/05(H1N1), MDCK, 168 h
  EC50: 20 µM
[6]
  EC50: 22.6 µM
[7]; 168 h
  EC50: > 100 µM
[8]; 168 h
  EC50: 0.2 µM

## COc1ccccc1-c1cn(C/C=C2\OC(=O)C(OCc3ccccc3)=C2OCc2ccccc2)nn1
[9]
  IC50: > 100 µM
[10]
  Activity: inactive
[11]
  Activity: inactive
[2]
  Activity: inactive
[12]
  Activity: inactive
[13]
  Activity: inactive
[14]
  Activity: inactive
[15]
  EC50: > 20 µM
[16]
  IC50: > 100 µM
[17]
  Activity: inactive
[18]
  EC50: > 100 µM
[19]
  Activity: inactive
[4]
  Activity: inactive
[20]
  Activity: inactive
[21]
  IC50: > 100 µM
[22]
  IC50: > 100 µM
[23]
  EC50: 10.8 µM
[24]
  IC50: > 100 µM
[5]
  Activity: inactive
[25]
  IC50: > 100 µM
[6]
  Activity: inactive
[26]
  IC50: > 100 µM
[7]
  Activity: inactive
[27]
  CC50: 4.29 µM
[28]
  MCC at 72 h: 100 µM
[29]
  IC50: > 100 µM
[8]
  Activity: inactive
[30]
  EC50: > 100 µM

## CC(C)(C)c1cn(C/C=C2\OC(=O)C(OCc3ccccc3)=C2OCc2ccccc2)nn1
[9]
  IC50: 5.25 µM
[10]
  Activity: inactive
[11]
  Activity: inactive
[2]
  Activity: inactive
[12]
  Activity: inactive
[13]
  Activity: inactive
[14]
  Activity: inactive
[15]
  EC50: 10 µM
[16]
  IC50: > 100 µM
[17]
  Activity: inactive
[18]
  EC50: 8.94 µM
[19]
  Activity: inactive
[4]
  Activity: inactive
[20]
  Activity: inactive
[21]
  IC50: > 100 µM
[22]
  IC50: 47.3 µM
[23]
  EC50: 5.2 µM
[24]
  IC50: 20.7 µM
[5]
  Activity: inactive
[25]
  IC50: 62.2 µM
[6]
  Activity: inactive
[26]
  IC50: 4.93 µM
[7]
  Activity: inactive
[27]
  CC50: 55.5 µM
[28]
  MCC at 72 h: 100 µM
[29]
  IC50: 49.9 µM
[8]
  Activity: inactive
[30]
  EC50: 11.7 µM

## COc1ccc(-c2cn(C/C=C3\OC(=O)C(OCc4ccccc4)=C3OCc3ccccc3)nn2)cc1
[9]
  IC50: > 100 µM
[10]
  Activity: inactive
[11]
  Activity: inactive
[2]
  Activity: inactive
[12]
  Activity: inactive
[13]
  Activity: inactive
[14]
  Activity: inactive
[15]
  EC50: > 100 µM
[16]
  IC50: > 100 µM
[17]
  Activity: inactive
[18]
  EC50: 20 µM
[19]
  Activity: inactive
[4]
  Activity: inactive
[20]
  Activity: inactive
[21]
  IC50: > 100 µM
[22]
  IC50: > 100 µM
[23]
  EC50: 5.74 µM
[24]
  IC50: > 100 µM
[5]
  Activity: inactive
[25]
  IC50: > 100 µM
[6]
  Activity: inactive
[26]
  IC50: 39.1 µM
[7]
  Activity: inactive
[27]
  CC50: > 100 µM
[28]
  MCC at 72 h: > 100 µM
[29]
  IC50: > 100 µM
[8]
  Activity: inactive
[30]
  EC50: > 100 µM
